In ChEMBL document CHEMBL4477243, “Discovery and SAR of a novel series of potent, CNS penetrant M4 PAMs based on a non-enolizable ketone core: Challenges in disposition” (Bioorg Med Chem Lett, 2016):

Experiments:
[1] = molecular target: T1, Muscarinic acetylcholine receptor M4 (Homo sapiens, UniProt P08173); test: Positive allosteric modulation activity at human M4 receptor expressed in CHO cells co-expressing Gqi5 protein assessed as potentiation of EC20 acetyl choline-induced response by calcium mobilization assay; type: functional, cell-based
T1 sequence (P08173 whole entry): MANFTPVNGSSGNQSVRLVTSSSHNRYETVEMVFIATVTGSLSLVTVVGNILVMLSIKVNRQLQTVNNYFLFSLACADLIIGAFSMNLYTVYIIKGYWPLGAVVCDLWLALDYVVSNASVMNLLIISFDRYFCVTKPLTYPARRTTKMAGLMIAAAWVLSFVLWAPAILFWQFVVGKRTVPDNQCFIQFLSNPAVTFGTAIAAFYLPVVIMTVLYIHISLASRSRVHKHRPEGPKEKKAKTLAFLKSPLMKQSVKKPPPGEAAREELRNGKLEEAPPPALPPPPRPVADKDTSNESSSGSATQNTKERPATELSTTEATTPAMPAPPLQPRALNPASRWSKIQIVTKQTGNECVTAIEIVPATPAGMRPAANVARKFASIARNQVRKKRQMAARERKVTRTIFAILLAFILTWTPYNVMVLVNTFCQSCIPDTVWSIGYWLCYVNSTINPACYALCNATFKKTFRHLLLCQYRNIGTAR
Outline: (§1)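 Calcium mobilization in CHO cells stably co-expressing human or rat M4 with the chimeric Gqi5 protein. Test compound given with a fixed EC20 concentration of acetylcholine. Potency reported as EC50; efficacy as % of the acetylcholine maximum. Means of three independent experiments, each in triplicate.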

[2] = molecular target: T2, Muscarinic acetylcholine receptor M4 (Rattus norvegicus, UniProt P08485); test: Positive allosteric modulation activity at rat M4 receptor expressed in CHO cells co-expressing Gqi5 protein assessed as potentiation of EC20 acetyl choline-induced response by calcium mobilization assay; type: functional, cell-based; conditions: read-out: EC50; outline: as §1
T2 sequence (P08485 whole entry): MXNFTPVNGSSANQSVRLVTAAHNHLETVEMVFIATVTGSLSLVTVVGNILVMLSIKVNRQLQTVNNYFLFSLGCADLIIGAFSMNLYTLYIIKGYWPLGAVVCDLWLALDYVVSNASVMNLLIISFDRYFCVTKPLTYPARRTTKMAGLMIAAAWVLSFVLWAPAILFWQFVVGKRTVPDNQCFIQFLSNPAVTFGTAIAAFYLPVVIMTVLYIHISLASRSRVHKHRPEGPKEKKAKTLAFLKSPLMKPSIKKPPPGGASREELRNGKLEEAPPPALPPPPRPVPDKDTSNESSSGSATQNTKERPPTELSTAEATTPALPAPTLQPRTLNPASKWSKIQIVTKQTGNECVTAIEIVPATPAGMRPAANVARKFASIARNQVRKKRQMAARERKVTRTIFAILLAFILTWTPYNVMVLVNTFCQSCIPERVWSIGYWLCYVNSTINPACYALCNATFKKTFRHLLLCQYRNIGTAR

[3] = molecular target: T3, Muscarinic acetylcholine receptor M4 (Homo sapiens) (UniProt P08173); test: Positive allosteric modulation activity at human M4 receptor expressed in CHO cells co-expressing Gqi5 protein assessed as potentiation of EC20 acetyl choline-induced response by calcium mobilization assay relative to acetylcholine; type: functional, cell-based; outline: as §1
T3 sequence (whole entry): T1 sequence (P08173 whole entry)

[4] = molecular target: T4, Muscarinic acetylcholine receptor M4 (Rattus norvegicus) (UniProt P08485); test: Positive allosteric modulation activity at rat M4 receptor expressed in CHO cells co-expressing Gqi5 protein assessed as potentiation of EC20 acetyl choline-induced response by calcium mobilization assay relative to acetylcholine; type: functional, cell-based; outline: as §1
T4 sequence (whole entry): T2 sequence (P08485 whole entry)

Cytochrome P450 = test: Inhibition of Cytochrome P450 (unknown origin); type: ADME, protein assay; conditions: human
Cytochrome P450 1A2 = molecular target: T5, Cytochrome P450 1A2 (Homo sapiens, UniProt P05177); test: Inhibition of CYP1A2 (unknown origin); type: ADME
T5 sequence (P05177 whole entry): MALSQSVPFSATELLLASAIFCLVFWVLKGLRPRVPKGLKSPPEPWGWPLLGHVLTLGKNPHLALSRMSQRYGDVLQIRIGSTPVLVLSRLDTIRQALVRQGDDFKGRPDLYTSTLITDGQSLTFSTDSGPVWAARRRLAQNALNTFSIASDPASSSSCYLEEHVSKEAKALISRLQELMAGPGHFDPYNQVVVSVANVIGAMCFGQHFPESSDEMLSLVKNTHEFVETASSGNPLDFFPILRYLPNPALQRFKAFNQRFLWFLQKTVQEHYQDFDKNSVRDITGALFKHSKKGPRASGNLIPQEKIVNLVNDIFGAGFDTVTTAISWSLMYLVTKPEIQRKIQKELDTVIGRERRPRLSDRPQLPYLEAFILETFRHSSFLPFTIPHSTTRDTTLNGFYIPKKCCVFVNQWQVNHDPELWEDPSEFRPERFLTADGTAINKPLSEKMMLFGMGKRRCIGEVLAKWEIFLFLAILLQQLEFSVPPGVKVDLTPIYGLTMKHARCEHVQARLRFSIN

[5] = Fraction unbound in human plasma; type: ADME, cell-free
Outline: (§2)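 Plasma protein binding, reported as fraction unbound in rat and human plasma. Single experiment (n=1) run in triplicate.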

[6] = Fraction unbound in rat plasma; type: ADME, cell-free; outline: as §2
[7] = Ratio of drug level in Sprague-Dawley rat brain to plasma at 0.2 to 0.25 mg/kg, iv administered as cassette dose measured 0.25 hrs post dose; type: ADME, organism-based; conditions: brain and plasma
Outline: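 Male Sprague-Dawley rats (n=1) received an IV cassette dose of 0.20-0.25 mg/kg. Brain and plasma sampled 0.25 hr post-administration. Total brain:plasma partition coefficient (Kp) measured; unbound coefficient (Kp,uu) calculated.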

[8] = Selectivity ratio of EC50 for rat M4 receptor expressed in CHO cells co-expressing Gqi5 protein to EC50 for human M4 receptor expressed in CHO cells co-expressing Gqi5 protein; type: cell-based

SMILES | EC50 ([1]; read-out: EC50) | EC50 [2] | %max [3] | %max [4] | inhibition (INH) (Cytochrome P450) | inhibition (INH) (Cytochrome P450 1A2) | fraction unbound [5] | fraction unbound [6] | Kp at 0.25 h [7] | EC50 ([1]; read-out: pEC50 (converted)) | Ratio EC50 [8]
Cc1cc(C)c2c(N)c(C(O)c3ccc(F)cc3F)sc2n1 (centres undefined) | > 10000 nM | > 10000 nM | – | – | – | – | – | – | – | – | –
Cc1cc(C)c2c(N)c(C(=O)c3ccc(F)c(Cl)c3)sc2n1 | 240 nM | 195 nM | 45% | 41% | Not Active | Active | 0.005 to 0.18 | 0.005 to 0.18 | 0.83 to 6.95 | – | –
Cc1nc2sc(C(=O)c3cccnc3)c(N)c2c(C)c1Cl | 105 nM | 417 nM | 74% | 95% | Not Active | Active | 0.005 to 0.18 | 0.005 to 0.18 | 0.83 to 6.95 | – | –
Nc1c(C(O)c2ccncc2)sc2nc(OCc3ccncc3)c3c(c12)CCC3 (centres undefined) | > 10000 nM | > 10000 nM | – | – | – | – | – | – | – | – | –
Cc1nnc2sc(C(O)c3ccc(F)cc3F)c(N)c2c1C (centres undefined) | > 10000 nM | > 10000 nM | – | – | – | – | – | – | – | – | –
Cc1nnc2sc(C(O)c3ccncc3)c(N)c2c1C (centres undefined) | > 10000 nM | > 10000 nM | – | – | – | – | – | – | – | – | –
Nc1c(C(O)c2ccncc2)sc2nc(OCCN3CCOCC3)c3c(c12)CCC3 (centres undefined) | > 10000 nM | > 10000 nM | – | – | – | – | – | – | – | – | –
COc1ccc(C(O)c2sc3nc(C)cc(C)c3c2N)cc1 (centres undefined) | > 10000 nM | > 10000 nM | – | – | – | – | – | – | – | – | –
Cc1nnc2sc(C(=O)c3ccncc3)c(N)c2c1C | 891 nM | 3550 nM | 76% | 68% | Not Active | Active | 0.005 to 0.18 | 0.005 to 0.18 | – | – | –
Cc1cc(C)c2c(N)c(C(=O)CCc3ccncc3)sc2n1 | 479 nM | 540 nM | 59.1% | 67.9% | – | – | – | – | 11 | – | –
Cc1cc(C)c2c(N)c(C(=O)c3ccccc3)sc2n1 | 891 nM | 1500 nM | 47% | 46% | Not Active | Active | 0.005 to 0.18 | 0.005 to 0.18 | 0.83 to 6.95 | – | –
COc1ccc(C(=O)c2sc3nnc(C)c(C)c3c2N)cc1 | 646 nM | 1450 nM | 63% | 70% | Not Active | Active | 0.005 to 0.18 | 0.005 to 0.18 | 0.83 to 6.95 | – | –
Cc1cc(C)c2c(N)c(C(O)c3ccccc3)sc2n1 (centres undefined) | > 10000 nM | > 10000 nM | – | – | – | – | – | – | – | – | –
Cc1nc2sc(C(O)c3cccnc3)c(N)c2c(C)c1Cl (centres undefined) | > 10000 nM | > 10000 nM | – | – | – | – | – | – | – | – | –
Nc1c(C(=O)c2ccncc2)sc2nc(O)c3c(c12)CCCC3 | 37 nM | 182 nM | 63.8% | 52.7% | Not Active | Active | 0.005 to 0.18 | 0.005 to 0.18 | 0.83 to 6.95 | 75.9 nM | –
COc1ccc(CCC(=O)c2sc3nnc(C)c(C)c3c2N)cc1F | 380 nM | 254 nM | 69.1% | 77.2% | – | – | – | – | 11 | – | –

SMILES | EC50 ([1]; read-out: EC50) | EC50 [2] | %max [3] | %max [4] | inhibition (INH) (Cytochrome P450) | inhibition (INH) (Cytochrome P450 1A2) | fraction unbound [5] | fraction unbound [6] | Kp at 0.25 h [7] | EC50 ([1]; read-out: pEC50 (converted)) | Ratio EC50 [8]
Nc1c(C(=O)c2ccncc2)sc2nc(OCCN3CCOCC3)c3c(c12)CCC3 | 76 nM | 417 nM | – | – | Not Active | Active | 0.005 to 0.18 | 0.005 to 0.18 | – | – | –
Cc1cc(C)c2c(N)c(C(=O)c3ccc(O)cc3)sc2n1 | 355 nM | 380 nM | 70% | 73% | Not Active | Active | 0.005 to 0.18 | 0.005 to 0.18 | 0.83 to 6.95 | – | –
Cc1nnc2sc(C(O)c3ccccc3)c(N)c2c1C (centres undefined) | > 10000 nM | > 10000 nM | – | – | – | – | – | – | – | – | –
COc1ccc(C(O)c2sc3nnc(C)c(C)c3c2N)cc1 (centres undefined) | > 10000 nM | > 10000 nM | – | – | – | – | – | – | – | – | –
Cc1cc(C)c2c(N)c(C(=O)c3ccc(F)cc3F)sc2n1 | 562 nM | 3980 nM | 39% | 35% | Not Active | Active | 0.005 to 0.18 | 0.005 to 0.18 | 0.83 to 6.95 | – | 4 to 7
Cc1nnc2sc(C(=O)c3ccc(F)cc3F)c(N)c2c1C | 331 nM | 380 nM | 55% | 66% | Not Active | Active | 0.005 to 0.18 | 0.005 to 0.18 | 0.83 to 6.95 | – | –
Cc1nnc2sc(C(=O)c3ccccc3)c(N)c2c1C | 102 nM | 166 nM | 76% | 67% | Not Active | Active | 0.005 to 0.18 | 0.005 to 0.18 | – | – | –
COc1ccc(C(=O)c2sc3nc(C)cc(C)c3c2N)cc1 | 479 nM | 490 nM | 48% | 54% | Not Active | Active | 0.005 to 0.18 | 0.005 to 0.18 | 0.83 to 6.95 | – | –
Cc1nc2sc(C(O)c3ccccc3)c(N)c2c(C)c1Cl (centres undefined) | > 10000 nM | > 10000 nM | – | – | – | – | – | – | – | – | –
Nc1c(C(O)c2ccncc2)sc2nc(O)c3c(c12)CCCC3 (centres undefined) | > 10000 nM | > 10000 nM | – | – | – | – | – | – | – | – | –
Cc1cc(C)c2c(N)c(C(O)c3ccc(O)cc3)sc2n1 (centres undefined) | > 10000 nM | > 10000 nM | – | – | – | – | – | – | – | – | –
Cc1cc(C)c2c(N)c(C(O)c3ccc(F)c(Cl)c3)sc2n1 (centres undefined) | > 10000 nM | > 10000 nM | – | – | – | – | – | – | – | – | –
Nc1c(C(=O)c2ccncc2)sc2nc(OCc3ccncc3)c3c(c12)CCC3 | 295 nM | 1230 nM | – | – | Not Active | Active | 0.005 to 0.18 | 0.005 to 0.18 | 0.83 to 6.95 | – | –
Cc1nnc2sc(C(=O)c3cccnc3)c(N)c2c1C | 105 nM | 417 nM | 74% | 95% | Not Active | Active | 0.005 to 0.18 | 0.005 to 0.18 | 0.83 to 6.95 | – | –
Cc1nc2sc(C(=O)c3ccccc3)c(N)c2c(C)c1Cl | 372 nM | 692 nM | 45% | 43% | Not Active | Active | 0.005 to 0.18 | 0.005 to 0.18 | – | – | –
Cc1nnc2sc(C(O)c3cccnc3)c(N)c2c1C (centres undefined) | > 10000 nM | > 10000 nM | – | – | – | – | – | – | – | – | –
